Test results: ChEMBL document CHEMBL4689842, “EUbOPEN Chemogenomics Library wave 1” (2021)
Several values for one entry are separate records, joined by “and”; a condition that tells them apart may be missing. Identical values can stand only once.

What was measured:
Format in all cases: toxicity, cell-based
[1] = system: Fibroblast; test: Multiplex assay against human fibroblast; settings: 10 µM, compound concentration 10 uM
Outline: (§1)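 Per cents of healthy-nucleus cells form the tubulin, mitochondrial-mass and membrane-permeability phenotype values. Live cells were stained at seeding with Hoechst33342, BioTracker Green Microtubule Cytoskeleton Dye, MitoTracker Red and Annexin V Alexa Fluor 680. After compound addition they were imaged on a CQ1 microscope at 37°C and 5% CO2, and CellPathfinder machine-learning gating split them into Hoechst high-intensity objects or normal cells, normal cells into healthy, pyknosed or fragmented nuclei, and pyknosed cells into mitotic or apoptotic.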

[2] = system: HEK-293T; test: Multiplex assay against HEK293T; settings: human, 10 µM, compound concentration 10 uM; outline: as §1;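 for Population Tubulin-Different-Phenotype (%): share of the cells with healthy nuclei that show this phenotype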
[3] = system: U2OS; test: Multiplex assay against U2OS; settings: human, 10 µM, compound concentration 10 uM; outline: as §1
[4] = system: HEK-293T; test: Incucyte cell viability with HEK293T; settings: human, 10 µM, compound concentration 10 uM; note: filed as whole numbers so only -1 and 0 and 1 occur
[5] = system: Fibroblast; test: Incucyte cell viability with human fibroblast; settings: 10 µM, compound concentration 10 uM; note: filed as whole numbers so only -1 and 0 and 1 occur
[6] = system: U2OS; test: Incucyte cell viability with U2OS; settings: human, 10 µM, compound concentration 10 uM; note: filed as whole numbers so only -1 and 0 and 1 occur
[7] = 6 h, replicate number 1, timepoint 6 hours
[8] = 12 h, replicate number 1, timepoint 12 hours
[9] = 18 h, replicate number 1, timepoint 18 hours
[10] = 24 h, replicate number 1, timepoint 24 hours
[11] = 0 h, replicate number 1, timepoint 0 hours

CCn1c(=O)c(-c2ccc(Cl)cc2Cl)cc2cnc(Nc3ccc(N4CCNCC4)c(F)c3)nc21
Population Apoptotic (%) ([1]; 12 h, replicate 1): 33% and 53% and 60% | Population Fragmented Nuclei (%) ([1]; 12 h, replicate 1): 33% and 37% and 26% | Population Healthy Nuclei (%) ([1]; 12 h, replicate 1): 39% and 46% and 56% | Population Hoechst High Intensity Objects (%) ([1]; 12 h, replicate 1): 69% and 59% and 37% | Population Mitochondria Different-Phenotype (%) ([1]; 12 h, replicate 1): 11% and 6% and 5% | Population Mitotic Cells (%) ([1]; 12 h, replicate 1): 66% and 46% and 39% | Population Normal (%) ([1]; 12 h, replicate 1): 30% and 41% and 62% | Population Pyknosed Nuclei (%) ([1]; 12 h, replicate 1): 27% and 16% | Population Fragmented Nuclei (%) ([1]; 12 h, replicate 2): 44% and 57% and 61% | Population Healthy Nuclei (%) ([1]; 12 h, replicate 2): 18% and 35% and 19% | Population Hoechst High Intensity Objects (%) ([1]; 12 h, replicate 2): 50% and 51% and 70% | Population Normal (%) ([1]; 12 h, replicate 2): 50% and 48% and 29% | Total Cell Count ([1]; 12 h, replicate 2): 206 and 112 and 242 | Population Apoptotic (%) ([1]; 24 h, replicate 1): 47% and 66% and 63% | Population Fragmented Nuclei (%) ([1]; 24 h, replicate 1): 40% and 37% and 23% | Population Healthy Nuclei (%) ([1]; 24 h, replicate 1): 32% and 38% and 58% | Population Hoechst High Intensity Objects (%) ([1]; 24 h, replicate 1): 72% and 65% and 42% | Population Mitochondria Different-Phenotype (%) ([1]; 24 h, replicate 1): 14% and 20% and 7% | Population Mitotic Cells (%) ([1]; 24 h, replicate 1): 52% and 33% and 36% | Population Normal (%) ([1]; 24 h, replicate 1): 27% and 34% and 57% | Population Pyknosed Nuclei (%) ([1]; 24 h, replicate 1): 24% and 17% | Population Tubulin-Different-Phenotype (%) ([1]; 24 h, replicate 1): 33% and 32% | Total Cell Count ([1]; 24 h, replicate 1): 236 and 703 and 456 | Population Apoptotic (%) ([1]; 24 h, replicate 2): 100% and 71% and 73% | Population Fragmented Nuclei (%) ([1]; 24 h, replicate 2): 41% and 62% and 53% | Population Healthy Nuclei (%) ([1]; 24 h, replicate 2): 31% and 23% and 24% | Population Hoechst High Intensity Objects (%) ([1]; 24 h, replicate 2): 44% and 54% and 74% | Population Normal (%) ([1]; 24 h, replicate 2): 55% and 45% and 25% | Population Pyknosed Nuclei (%) ([1]; 24 h, replicate 2): 26% and 13% and 22% | Total Cell Count ([1]; 24 h, replicate 2): 225 and 111 and 256 | Population Apoptotic (%) ([1]; 48 h, replicate 1): 35% | Population Fragmented Nuclei (%) ([1]; 48 h, replicate 1): 36% | Population Healthy Nuclei (%) ([1]; 48 h, replicate 1): 46% | Population Hoechst High Intensity Objects (%) ([1]; 48 h, replicate 1): 67% | Population Membrane Permeable-Phenotype (%) ([1]; 48 h, replicate 1): 30% | Population Mitochondria Different-Phenotype (%) ([1]; 48 h, replicate 1): 15% | Population Mitotic Cells (%) ([1]; 48 h, replicate 1): 64% | Population Normal (%) ([1]; 48 h, replicate 1): 32% | Population Pyknosed Nuclei (%) ([1]; 48 h, replicate 1): 16% | Population Tubulin-Different-Phenotype (%) ([1]; 48 h, replicate 1): 15% | Total Cell Count ([1]; 48 h, replicate 1): 255 | Population Apoptotic (%) ([1]; 48 h, replicate 2): 71% | Population Fragmented Nuclei (%) ([1]; 48 h, replicate 2): 60% | Population Healthy Nuclei (%) ([1]; 48 h, replicate 2): 31% | Population Hoechst High Intensity Objects (%) ([1]; 48 h, replicate 2): 76% | Population Membrane Permeable-Phenotype (%) ([1]; 48 h, replicate 2): 65% | Population Mitochondria Different-Phenotype (%) ([1]; 48 h, replicate 2): 7% | Population Mitotic Cells (%) ([1]; 48 h, replicate 2): 28% | Population Normal (%) ([1]; 48 h, replicate 2): 23% | Population Pyknosed Nuclei (%) ([1]; 48 h, replicate 2): 8% | Total Cell Count ([1]; 48 h, replicate 2): 348 | Population Fragmented Nuclei (%) ([2]; 12 h, replicate 1): 32% and 25% and 19% | Population Hoechst High Intensity Objects (%) ([2]; 12 h, replicate 1): 51% and 56% and 22% | Population Membrane Permeable-Phenotype (%) ([2]; 12 h, replicate 1): 0% and 19% and 5% | Population Normal (%) ([2]; 12 h, replicate 1): 48% and 43% and 77% | Population Pyknosed Nuclei (%) ([2]; 12 h, replicate 1): 63% and 42% and 26% | Population Tubulin-Different-Phenotype (%) ([2]; 12 h, replicate 1): 40% and 64% and 37% | Population Tubulin-Different-Phenotype (%) ([2]; 12 h, replicate 2): 85% and 75% and 43% | Population Fragmented Nuclei (%) ([2]; 24 h, replicate 1): 38% and 33% and 20% | Population Normal (%) ([2]; 24 h, replicate 1): 40% and 41% and 81% | Total Cell Count ([2]; 24 h, replicate 1): 280 and 738 and 614 | Population Fragmented Nuclei (%) ([2]; 24 h, replicate 2): 16% and 32% and 12% | Population Healthy Nuclei (%) ([2]; 24 h, replicate 2): 43% and 40% and 83% | Population Normal (%) ([2]; 24 h, replicate 2): 39% and 33% and 93% | Population Tubulin-Different-Phenotype (%) ([2]; 24 h, replicate 2): 75% and 91% and 46% | Population Apoptotic (%) ([2]; 48 h, replicate 1): 75% | Population Fragmented Nuclei (%) ([2]; 48 h, replicate 1): 46% | Population Healthy Nuclei (%) ([2]; 48 h, replicate 1): 3% | Population Hoechst High Intensity Objects (%) ([2]; 48 h, replicate 1): 56% | Population Membrane Permeable-Phenotype (%) ([2]; 48 h, replicate 1): 0% | Population Mitochondria Different-Phenotype (%) ([2]; 48 h, replicate 1): 25% | Population Mitotic Cells (%) ([2]; 48 h, replicate 1): 24% | Population Normal (%) ([2]; 48 h, replicate 1): 43% | Population Pyknosed Nuclei (%) ([2]; 48 h, replicate 1): 50% | Population Tubulin-Different-Phenotype (%) ([2]; 48 h, replicate 1): 0% | Total Cell Count ([2]; 48 h, replicate 1): 280 | Population Apoptotic (%) ([2]; 48 h, replicate 2): 100% | Population Fragmented Nuclei (%) ([2]; 48 h, replicate 2): 32% | Population Healthy Nuclei (%) ([2]; 48 h, replicate 2): 38% | Population Hoechst High Intensity Objects (%) ([2]; 48 h, replicate 2): 63% | Population Membrane Permeable-Phenotype (%) ([2]; 48 h, replicate 2): 7% | Population Mitochondria Different-Phenotype (%) ([2]; 48 h, replicate 2): 92% | Population Mitotic Cells (%) ([2]; 48 h, replicate 2): 0% | Population Normal (%) ([2]; 48 h, replicate 2): 36% | Population Pyknosed Nuclei (%) ([2]; 48 h, replicate 2): 28% | Population Tubulin-Different-Phenotype (%) ([2]; 48 h, replicate 2): 82% | Total Cell Count ([2]; 48 h, replicate 2): 296 | Population Apoptotic (%) ([3]; 12 h, replicate 1): 97% and 89% and 38% | Population Normal (%) ([3]; 12 h, replicate 1): 31% and 45% and 92% | Total Cell Count ([3]; 12 h, replicate 1): 204 and 465 and 202 | Population Apoptotic (%) ([3]; 12 h, replicate 2): 100% and 88% and 46% | Population Fragmented Nuclei (%) ([3]; 12 h, replicate 2): 44% and 21% and 19% | Population Membrane Permeable-Phenotype (%) ([3]; 12 h, replicate 2): 71% and 78% | Population Normal (%) ([3]; 12 h, replicate 2): 50% and 40% and 80% | Total Cell Count ([3]; 12 h, replicate 2): 206 and 130 and 83 | Population Apoptotic (%) ([3]; 24 h, replicate 1): 87% and 91% and 60% | Population Fragmented Nuclei (%) ([3]; 24 h, replicate 1): 22% and 8% | Population Normal (%) ([3]; 24 h, replicate 1): 40% and 34% and 89% | Population Pyknosed Nuclei (%) ([3]; 24 h, replicate 1): 50% and 40% and 25% | Total Cell Count ([3]; 24 h, replicate 1): 436 and 206 and 232 | Population Apoptotic (%) ([3]; 24 h, replicate 2): 100% and 53% | Population Fragmented Nuclei (%) ([3]; 24 h, replicate 2): 41% and 39% | Population Healthy Nuclei (%) ([3]; 24 h, replicate 2): 31% and 45% and 50% | Population Pyknosed Nuclei (%) ([3]; 24 h, replicate 2): 26% and 15% and 27% | Population Tubulin-Different-Phenotype (%) ([3]; 24 h, replicate 2): 84% and 86% and 29% | Total Cell Count ([3]; 24 h, replicate 2): 225 and 118 and 97 | Population Apoptotic (%) ([3]; 48 h, replicate 1): 90% | Population Fragmented Nuclei (%) ([3]; 48 h, replicate 1): 48% | Population Healthy Nuclei (%) ([3]; 48 h, replicate 1): 10% | Population Hoechst High Intensity Objects (%) ([3]; 48 h, replicate 1): 59% | Population Membrane Permeable-Phenotype (%) ([3]; 48 h, replicate 1): 75% | Population Mitochondria Different-Phenotype (%) ([3]; 48 h, replicate 1): 62% | Population Mitotic Cells (%) ([3]; 48 h, replicate 1): 9% | Population Normal (%) ([3]; 48 h, replicate 1): 40% | Population Pyknosed Nuclei (%) ([3]; 48 h, replicate 1): 41% | Population Tubulin-Different-Phenotype (%) ([3]; 48 h, replicate 1): 75% | Total Cell Count ([3]; 48 h, replicate 1): 620 | Population Apoptotic (%) ([3]; 48 h, replicate 2): 100% | Population Fragmented Nuclei (%) ([3]; 48 h, replicate 2): 43% | Population Healthy Nuclei (%) ([3]; 48 h, replicate 2): 26% | Population Hoechst High Intensity Objects (%) ([3]; 48 h, replicate 2): 56% | Population Membrane Permeable-Phenotype (%) ([3]; 48 h, replicate 2): 100% | Population Mitochondria Different-Phenotype (%) ([3]; 48 h, replicate 2): 91% | Population Mitotic Cells (%) ([3]; 48 h, replicate 2): 0% | Population Normal (%) ([3]; 48 h, replicate 2): 43% | Population Pyknosed Nuclei (%) ([3]; 48 h, replicate 2): 30% | Population Tubulin-Different-Phenotype (%) ([3]; 48 h, replicate 2): 91% | Total Cell Count ([3]; 48 h, replicate 2): 227 | Growth Rate [4, 7]: 0 | Growth Rate [4, 8]: 0 | Growth Rate [4, 9]: 0 | Growth Rate [4, 10]: 0 | Growth Rate [5, 11]: 0 | Growth Rate [5, 7]: 0 | Growth Rate [5, 8]: 0 | Growth Rate [5, 9]: 0 | Growth Rate [5, 10]: 0 | Growth Rate [6, 11]: 0 | Growth Rate [6, 7]: 0 | Growth Rate [6, 8]: 0 | Growth Rate [6, 9]: 0 | Growth Rate [6, 10]: 0
